Test [1] concerns MDA-MB-231. The test is described as follows: Antiinvasive activity in human MDA-MB-231 at 5 uM after 24 hrs by BME cell invasion assay. It counts as functional, cell-based. In short, it runs like this: (§1)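 Cultrex 96-well BME invasion kit (Boyden-type, 8 µm PET membrane), BME 1X coat set overnight at 37 °C. 50,000 MDA-MB-231 cells in serum-free RPMI put in the top chamber with compound at 5 µM. The lower chamber held RPMI with 10% FBS, fibronectin and 10 nM fMLP as chemoattractants. Migration ran 24 h at 37 °C. Invaded cells were loaded with calcein-AM for 1 h and read by fluorescence (ex 485/em 520 nm).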

Test [2] concerns MDA-MB-231. The test is described as follows: Antiproliferative activity against human MDA-MB-231 cells after 96 hrs by MTT assay. It counts as functional, cell-based. The following applies: MDA-MB-231, 96 h. In short, it runs like this: (§2)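 Cells were grown in RPMI with 10% FBS, 2 mmol/L glutamine and penicillin/streptomycin at 37 °C, 5% CO2. They were seeded at 8 × 10^3 cells/well and left to attach for 24 h. Medium was then changed to serum-free RPMI containing compound at 20, 10, 5 or 2 µM for 96 h. MTT was added for 4 h, then solubilized, and A570 read. Cell number came from a hemocytometer standard curve. IC50 was taken by nonlinear regression of log concentration vs cells/well.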

A further test has as its system MCF7. The experiment in a line: Antiproliferative activity against human MCF7 cells after 96 hrs by MTT assay. It counts as functional, cell-based. The settings on record: MCF7, 96 h. In short, it runs like this:
as §2

Test [3] deals with MDA-MB-231. The experiment in a line: Antiinvasive activity in human MDA-MB-231 assessed as cell migration at 5 uM after 24 hrs by BME cell invasion assay. The test is classed as functional, cell-based. Summed up: as §1
Test [4] is described as follows: Inhibition of EGF-dependent mouse +SA cells growth. It counts as functional, +SA cell.
Test [5] can be described thus: Ratio of IC50 for gamma-tocotrienol to IC50 for drug against mouse +SA cells after 4 days by MTT assay. It counts as functional, +SA cell. A general note: Tetrazolium assays rely on reduction of a dye to a coloured formazan, in cell work by metabolically active cells.
Test [6] in a line: Antiproliferative activity against mouse +SA cells after 4 days by MTT assay. The test is classed as functional, cell-based. The following applies: +SA cell, 96 h. Summed up:
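+SA mouse mammary epithelial cells were kept in serum-free medium with 10 ng/mL EGF and 10 µg/mL insulin as mitogens. They were plated at 5 × 10^4 cells/well, 6 wells/group, and fed compound at 0.01–1000 µM. Viable cell number was measured by MTT after 4 days of culture.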

The source made the active and inactive calls. The rule behind the calls is not given here.

Turning to `COc1cc(COc2cc3c(c(C)c2C)O[C@](C)(CC/C=C(\C)CC/C=C(\C)CCC=C(C)C)CC3)cc(OC)c1`, the result with MDA-MB-231 [1] was inactive.
As for `CC(C)=CCC/C(C)=C/CC/C(C)=C/CC[C@]1(C)CCc2c(C)c(OC(=O)NS(=O)(=O)c3ccc(C)cc3)c(C)c(C)c2O1`, the IC50 (commonly the midpoint of a concentration-inhibition curve) was over 10 µM with MDA-MB-231 [2] and 6.1 µM in the test on MCF7.
In the test with MCF7, `Cc1cc(C)c2c(c1C)O[C@](C)(CCCC(C)CCCC(C)CCCC(C)C)CC2` (some centres undefined) gave a concentration for half-maximal inhibition (IC50) of 329 µM.
Turning to `CC(C)=CCC/C(C)=C/CC/C(C)=C/CC[C@]1(C)CCc2cc(OC/C=C(\C)CC/C=C(\C)CCC=C(C)C)cc(C)c2O1`, the result with MDA-MB-231 [1] was inactive.
Regarding `CC(C)=CCC/C(C)=C/CC/C(C)=C/CC[C@]1(C)CCc2cc(O)cc(C)c2O1` [DELTA-TOCOTRIENOL], the values for the 50% inhibitory concentration (IC50) in the test on MDA-MB-231 [2] and in the test with MCF7 were over 10 µM and 15.5 µM, respectively.
`CC(C)=CCC/C(C)=C/CC/C(C)=C/CC[C@]1(C)CCc2c(C)c(OC(=O)NCc3ccccc3)c(C)c(C)c2O1`: the IC50 in the test on MDA-MB-231 [2] is 7.2 µM; in the test with MCF7, over 20 µM. In addition, the Activity in the test with MDA-MB-231 [3] was 8%.
As for `COc1cccc(COc2c(C)c(C)c3c(c2C)CC[C@@](C)(CC/C=C(\C)CC/C=C(\C)CCC=C(C)C)O3)c1`, in the test with MDA-MB-231 [1], the outcome was inactive.
For `CC(C)=CCC/C(C)=C/CC/C(C)=C/CC[C@]1(C)CCc2cc(OC(=O)NCc3ccccc3)cc(C)c2O1`, the results for the IC50 with MDA-MB-231 [2] and with MCF7 were over 10 µM and over 20 µM, respectively.
`CC(C)=CCC/C(C)=C/CC/C(C)=C/CC[C@]1(C)CCc2cc(OCCC(C)C)c(C)c(C)c2O1`: the result with MDA-MB-231 [1] was inactive.
`CC(C)=CCC/C(C)=C/CC/C(C)=C/CC[C@]1(C)CCc2c(C)c(OC(=O)NS(=O)(=O)c3ccc(Cl)cc3)c(C)c(C)c2O1`: the concentration for half-maximal inhibition (IC50) is over 10 µM in the test with MDA-MB-231 [2] and 5.1 µM with MCF7.
As for `CC(C)=CCC/C(C)=C/CC/C(C)=C/CC[C@]1(C)CCc2c(C)c(OC/C=C(\C)CC/C=C(\C)CCC=C(C)C)c(C)c(C)c2O1`, in the test with MDA-MB-231 [1], the outcome was inactive.
As for `CC(C)=CCC/C(C)=C/CC/C(C)=C/CC[C@]1(C)CCc2c(C)c(O)c(C)c(C)c2O1` [ALPHA-TOCOTRIENOL], the half-inhibitory concentration (IC50) in the test with MDA-MB-231 [2] is over 10 µM; in the test on MCF7, over 20 µM.
Turning to `CC(C)=CCC/C(C)=C/CC/C(C)=C/CC[C@]1(C)CCc2cc(O)c(C)c(C)c2O1` [GAMMA-TOCOTRIENOL], the figures for the IC50 in the test with MDA-MB-231 [2] and in the test on MCF7 were over 10 µM and 11.4 µM, respectively. Further, in test [4], the “inhibition (INH)” value came to 50%.
Regarding `CC(C)=CCC/C(C)=C/CC/C(C)=C/CC[C@]1(C)CCc2cc(OC(=O)Nc3ccccc3)c(C)c(C)c2O1`, the figures for the IC50 in the test with MDA-MB-231 [2] and in the test on MCF7 were over 10 µM and over 20 µM, respectively.
Take `CC(C)=CCC/C(C)=C/CC/C(C)=C/CC[C@]1(C)CCc2cc(OC(=O)NS(=O)(=O)c3ccccc3)cc(C)c2O1`: the IC50 is over 10 µM in the test with MDA-MB-231 [2] and 6.1 µM in the test on MCF7.
On to `CC(C)=CCC/C(C)=C/CC/C(C)=C/CC[C@]1(C)CCc2cc(OC/C=C(\C)CC/C=C(\C)CCC=C(C)C)c(C)c(C)c2O1`, for which the result in the test with MDA-MB-231 [1] was inactive.
In the case of `COc1cc(COc2c(C)c(C)c3c(c2C)CC[C@@](C)(CC/C=C(\C)CC/C=C(\C)CCC=C(C)C)O3)cc(OC)c1`, the outcome with MDA-MB-231 [1] was inactive.
As to `Cc1c(C)c2c(c(C)c1OC(=O)[C@@H](N)CCCCN)CC[C@@](C)(CCCC(C)CCCC(C)CCCC(C)C)O2` (some centres undefined), the IC50 in the test with MCF7 is 12 µM.
`CC(C)=CCC/C(C)=C/CC/C(C)=C/CC[C@]1(C)CCc2cc(OC(=O)NC(=O)Oc3ccccc3)cc(C)c2O1` yielded a half-inhibitory concentration (IC50) in the test on MCF7 of 5.6 µM. Against the preceding compound, the IC50 is about 2.1-fold lower.
Turning to `Cc1c(C)c2c(c(C)c1OC(=O)CCC(=O)O)CC[C@@](C)(CCCC(C)CCCC(C)CCCC(C)C)O2` (some centres undefined), the 50% inhibitory concentration (IC50) with MCF7 is over 368 µM.
Regarding `CC(C)=CCC/C(C)=C/CC/C(C)=C/CC[C@]1(C)CCc2cc(OC(=O)NS(=O)(=O)c3ccc(Cl)cc3)c(C)c(C)c2O1`, the IC50 with MDA-MB-231 [2] was over 10 µM; in the test with MCF7, over 20 µM.
Take `COc1cccc(COc2cc3c(c(C)c2C)O[C@](C)(CC/C=C(\C)CC/C=C(\C)CCC=C(C)C)CC3)c1`: the outcome in the test on MDA-MB-231 [1] was inactive.
In the test with MCF7, `CC(C)=CCC/C(C)=C/CC/C(C)=C/CC[C@]1(C)CCc2cc(OC(=O)NC(=O)Oc3ccccc3)c(C)c(C)c2O1` returned a 50% inhibitory concentration (IC50) of over 20 µM.
Regarding `CC(C)=CCC/C(C)=C/CC/C(C)=C/CC[C@]1(C)CCc2c(C)c(OC(=O)NS(=O)(=O)c3ccccc3)c(C)c(C)c2O1`, the IC50 in the test on MDA-MB-231 [2] is over 10 µM; in the test on MCF7 it was 4.5 µM.
Turning to `COc1cc2c(c(C)c1C)O[C@](C)(CC/C=C(\C)CC/C=C(\C)CCC=C(C)C)CC2`, the result with MDA-MB-231 [1] was inactive.
Consider `CC(C)=CCCOc1cc2c(c(C)c1C)O[C@](C)(CC/C=C(\C)CC/C=C(\C)CCC=C(C)C)CC2`, for which the result in the test with MDA-MB-231 [1] was inactive.
Consider `CC(C)=CCC/C(C)=C/CC/C(C)=C/CC[C@]1(C)CCc2c(C)c(OC(=O)Nc3ccccc3)c(C)c(C)c2O1`, for which the results for the IC50 in the test with MDA-MB-231 [2] and in the test on MCF7 were over 10 µM and over 20 µM, respectively.
On to `CC(C)=CCC/C(C)=C/CC/C(C)=C/CC[C@]1(C)CCc2cc(OC(=O)NS(=O)(=O)c3ccc(C)cc3)cc(C)c2O1`, for which the results for the half-maximal inhibitory concentration (IC50) with MDA-MB-231 [2] and in the test on MCF7 were 6.6 µM and over 20 µM, respectively. Besides, the result in the test on MDA-MB-231 [1] was Active.
On the same counts, the results for `CC(C)=CCC/C(C)=C/CC/C(C)=C/CC[C@]1(C)CCc2cc(OC(=O)NCc3ccccc3)c(C)c(C)c2O1` are over 10 µM, over 20 µM and “Active”.
`CC(C)=CCC/C(C)=C/CC/C(C)=C/CC[C@]1(C)CCc2cc(OC(=O)NS(=O)(=O)c3ccc(C)cc3)c(C)c(C)c2O1`: in test [5], the “Ratio IC50” value amounted to 2. Also, the results for the IC50 (with MDA-MB-231 [2]; in test [6]; with MCF7) were over 10 µM, 2 µM and 2.4 µM, respectively.
Take `CC(C)=CCC/C(C)=C/CC/C(C)=C/CC[C@]1(C)CCc2c(C)c(OC(=O)NC(=O)Oc3ccccc3)c(C)c(C)c2O1`: the results for the IC50 in the test with MDA-MB-231 [2] and in the test on MCF7 were over 10 µM and over 20 µM, respectively.
On to `CC(C)=CCC/C(C)=C/CC/C(C)=C/CC[C@]1(C)CCc2cc(OC(=O)NS(=O)(=O)c3ccccc3)c(C)c(C)c2O1`, for which the IC50 was over 10 µM in the test with MDA-MB-231 [2] and over 20 µM with MCF7.
In the same order, the values of `CC(C)=CCC/C(C)=C/CC/C(C)=C/CC[C@]1(C)CCc2cc(OC(=O)Nc3ccccc3)cc(C)c2O1` are over 10 µM and over 20 µM.
In the same order, the values of `CC(C)=CCC/C(C)=C/CC/C(C)=C/CC[C@]1(C)CCc2cc(OC(=O)NS(=O)(=O)c3ccc(Cl)cc3)cc(C)c2O1` are over 10 µM and over 20 µM.

The values above are taken from ChEMBL document CHEMBL1158503, “Design and preliminary structure-activity relationship of redox-silent semisynthetic tocotrienol analogues as inhibitors for breast cancer proliferation and invasion” (Bioorg Med Chem, 2010).
